Data published in PubChem BioAssay AID623881 (Johns Hopkins Ion Channel Center, 2012).
Values joined by “and” are separate entries in the source; they are usually repeats but may differ in a detail not shown here. Equal entries are not always repeated. Active and inactive are the calls of the source.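 Rule for the calls: active = peak Kir2.1 potassium channel inhibition over 30% at one or more doses, plus a fitted dose response curve; inactive = no inhibition at any dose, or no curve fitted.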

Target: Inward rectifier potassium channel 2 (Mus musculus) (UniProt P35561)
Sequence (P35561 whole entry, looked up): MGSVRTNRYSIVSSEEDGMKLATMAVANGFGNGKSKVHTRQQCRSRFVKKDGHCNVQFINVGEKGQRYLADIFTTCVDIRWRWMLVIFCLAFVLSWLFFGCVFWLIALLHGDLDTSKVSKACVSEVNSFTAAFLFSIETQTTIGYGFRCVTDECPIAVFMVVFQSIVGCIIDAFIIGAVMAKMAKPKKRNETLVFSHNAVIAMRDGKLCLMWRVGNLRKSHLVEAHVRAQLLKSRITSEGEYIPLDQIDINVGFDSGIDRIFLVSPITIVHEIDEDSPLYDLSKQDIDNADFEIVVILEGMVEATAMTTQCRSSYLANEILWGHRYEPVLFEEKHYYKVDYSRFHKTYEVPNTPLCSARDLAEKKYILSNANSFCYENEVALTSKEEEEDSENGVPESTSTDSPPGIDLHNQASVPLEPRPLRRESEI
Assay: Kir2.1 channel inhibition, specificity check, SAR follow-up, selectivity assay for KCNK9 inhibitor project, cell-based, FluxOR thallium flux, CRC round 4 (AID 623881)
Conditions: Kir2.1-expressing cells, FluxOR thallium flux fluorescence; for thallium flux ratio, lower = inhibition: at 30 µM (top of the series)
Outline: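 Assay system: Kir2.1-expressing HEK293 cells | Also added: Tl+/K+ stimulus (5x stock K2SO4 plus Tl2SO4) | Compound dosing: 10 concentrations per compound | Incubation: 90 min dye load, 20 min compound, room temperature | Measured by: Kinetic FluxOR thallium-dye fluorescence | Measure: Normalized fluorescence change, IC50 and Hill fit | Replicates: at least duplicate wells per concentration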

Row | Compound | thallium flux ratio, lower = inhibition | IC50
1 | COc1ccc(C(=O)CCSc2nnc(-c3ccco3)n2C(C)C2CC3CCC2C3)cc1OC (stereo not given) | inactive | –
2 | C[C@H](C1CCCCC1)n1c(-c2ccsc2)n[nH]c1=S | inactive | –
3 | CC(C1CC2CCC1C2)n1c(SCCN2CCOCC2)nnc1-c1ccco1 (stereo not given) | inactive | –
4 | CCCC(=O)C1CCN(c2ncnc3c2CN(C(=O)c2ccc(-c4ccccc4)cc2)CC3)CC1 | inactive | –
5 | CC(C1CC2CCC1C2)n1c(SCCc2cccc(O)c2)nnc1-c1ccco1 (stereo not given) | – | 11.5 µM
6 | CC(C1CC2CCC1C2)n1c(SCC(=O)N2CCN(C)CC2)nnc1-c1ccco1 (stereo not given) | inactive | –
7 | COc1cccc(-c2n[nH]c(=S)n2[C@H](C)C2CCCCC2)c1 | inactive | –
8 | CC(C1CC2CCC1C2)n1c(N)nnc1-c1ccco1 (stereo not given) | inactive | –
9 | COc1cccc(CCSc2nnc(-c3ccco3)n2C(C)C2CC3CCC2C3)c1 (stereo not given) | – | 9.06 µM
10 | CC(C1CCN(C)CC1)n1c(-c2ccco2)n[nH]c1=S (stereo not given) | inactive | –
11 | COc1cccc(-c2nnc(SSc3nnc(-c4cccc(OC)c4)n3C(C)C3CC4CCC3C4)n2C(C)C2CC3CCC2C3)c1 (stereo not given) | inactive | –
12 | C[C@H]([C@@H]1CC2CC[C@H]1C2)n1c(-c2ccccc2F)n[nH]c1=S | inactive | –
13 | C[C@H]([C@@H]1CC2CC[C@H]1C2)n1c(-c2ccsc2)n[nH]c1=S | inactive | –
14 | C[C@H]([C@@H]1CC2CC[C@H]1C2)n1c(-c2ccco2)n[nH]c1=S | inactive | –
15 | C[C@@H]([C@@H]1CC2CC[C@H]1C2)n1c(-c2ccsc2)n[nH]c1=S | – | 23.5 µM and 25 µM
16 | COc1ccc(CSc2nnc(-c3ccco3)n2C(C)C2CC3CCC2C3)cc1OC (stereo not given) | – | 18.4 µM
17 | CC([C@@H]1CC2CC[C@H]1C2)n1c(-c2ccsc2)n[nH]c1=S (stereo not given in full) | inactive | –
18 | CC(C1CC2CCC1C2)n1c(-c2ccco2)nn(CCc2ccncc2)c1=S (stereo not given) | inactive | –
19 | C[C@@H]([C@@H]1CC2CC[C@H]1C2)n1c(-c2ccco2)n[nH]c1=S | inactive | –
20 | COc1cccc(-c2n[nH]c(=S)n2[C@H](C)[C@@H]2CC3CC[C@H]2C3)c1 | inactive | –
21 | CC(C1C[C@H]2CCC1C2)n1c(-c2ccsc2)n[nH]c1=S (stereo not given in full) | – | 23.1 µM
22 | CC(C1CC2CCC1C2)n1c(SCCc2ccccn2)nnc1-c1ccco1 (stereo not given) | – | 15.4 µM
23 | COc1ccc(CC(=O)NCc2ccccc2-c2ccccc2C(=O)NCc2ccc(F)cc2F)cc1 | inactive | –
24 | COc1ccc(NC(=O)CSc2nnc(-c3ccco3)n2C(C)C2CC3CCC2C3)cc1OC (stereo not given) | inactive | –
25 | C[C@H](C1CCCCC1)n1c(-c2ccccc2F)n[nH]c1=S | inactive | –
